# High-throughput results (PubChem BioAssay)
# CHOP inh: inhibitors of CHOP promoter induction, primary screen, cell-based, unfolded protein response, luciferase reporter | hit rate 3.8% among 220,000 | inhibition, % at 10 µM | CHO-K1 CHOP-promoter luciferase, tunicamycin-induced, 15-18 h;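 active = compounds that reduced the stress-induced luciferase reporter signal by more than about 70% of percent inhibition, limit read from the data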;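 also: 0% = tunicamycin plus vehicle and 100% = wells without tunicamycin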
# TbMetRS inhib: T. brucei MetRS inhibitors, primary screen, biochemical, luminescence | methionyl-tRNA synthetase (Trypanosoma brucei brucei) | purified T. brucei MetRS, ATP depletion, Kinase-Glo luminescence | inhibition, % at 11.9 µM | hit rate 0.4% among 360,000 | AID 624268, 2012;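 active = inhibition above a per-plate cutoff of the control wells' mean inhibition plus 3 SD, cut at about 5.5% in these data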;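 also: 0% = DMSO wells median and 100% = median of wells with control inhibitor compound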
#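 Assay system: T. brucei methionyl-tRNA synthetase, purified | Medium: HEPES buffer with MgCl2, KCl, DTT, spermine, BSA, pyrophosphatase | Compound: 11.9 µM single point | Incubation: 15 min enzyme-compound preincubation, 2 h reaction, 10 min detection, 25 °C | Measured by: Kinase-Glo luciferase luminescence reporting remaining unconsumed ATP | Measure: % inhibition normalized to control-well medians | Replication: Singlicate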
# V-ATPase pHluor: regulators of yeast V-ATPase proton pumping, primary screen, pHLuorin cytosolic pH fluorescence; S. cerevisiae; response, % at 10 µM; hit rate 0.37% among 350,000; in the data active = response mostly above about 7.3%, no sharp cut-off; inactive = mostly below about 5.4%; also: actives read high
# XBP1 UPR activ: activators of adaptive XBP1 UPR arm, primary screen, cell-based, CHO-XBP1 luciferase reporter, luminescence, uHTS. hit rate 0.33% among 330,000. IRE1-XBP1 UPR activation; percent of tunicamycin response, DMSO as zero. AID 463104, 2010. activation, % at 20 µM;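 active = versus positive control, 20 µM dose yields 30% or more activation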;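 also: 100% = tunicamycin at 10 µg/mL and 0% = DMSO only wells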
#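 Material: CHO-XBP1 cells stably carrying IRE1-XBP1-driven luciferase reporter | Medium: F12 with 10% serum | Compound dosing: 20 µM single concentration, DMSO 1% | Incubation: Overnight seeding at 37 °C, 6 h compound treatment at 37 °C | Detection: Steady-Glo luminescence read | Read-out basis: % activation of reporter signal versus tunicamycin and DMSO controls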
# CHOP UPR activ: activators of apoptotic CHOP UPR arm, primary screen, cell-based, CHO-CHOP luciferase reporter, luminescence, uHTS | UPR activation; percent of tunicamycin response over DMSO baseline | activation, % at 10 µM | hit rate 0.34% among 330,000;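 active = at 10 µM dose, activation of 40% or more, normalized to positive control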;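 also: 100% = tunicamycin at 10 µg/mL and 0% = DMSO alone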
#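 System: CHO CHOP reporter cells. Amount: 500 cells per well. Buffer or medium: F12 medium, 10% FBS. Compound dosing: one dose, 10 µM in 0.5% DMSO. Incubation: 6 h compound exposure at 37 °C after overnight seeding. Technique: Steady-Glo luciferase luminescence. Benchmarks: tunicamycin and DMSO controls.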
# VATPase regulator: yeast V-ATPase proton pumping modulators, confirmation, S. cerevisiae, pH-sensitive GFP, second cherry-pick; response, % at 10 µM; hit rate 2% among 980; shares compounds with V-ATPase pHluor; S. cerevisiae pHLuorin cytosolic pH, V-ATPase proton transport; AID 602197, 2012; in the data active = response above about 24%;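 also: plate controls were vehicle wells for no effect and positive control wells for full effect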
# An asterisk follows results filed as active; · = no result shown. The sample as a whole holds a higher share of hits than the screen did.
SMILES,CHOP inh,TbMetRS inhib,V-ATPase pHluor,XBP1 UPR activ,CHOP UPR activ,VATPase regulator
CCC(CC)C(=O)N(C)c1c(C)nc2c(OCc3ccc(C#N)cc3)cccn12,·,-0.1,·,·,·,·
Cc1ccc(CCNS(=O)(=O)c2cc3c(cc2C)n(C)c(=O)c(=O)n3C)cc1,·,-0.5,10.1*,0.2,-2.0,1.9
Nc1cccc(P(=O)(c2ccccc2)c2ccccc2)c1,·,-0.3,9.6*,-2.0,-0.9,0.6
CCC(C)(C)c1ccc(Oc2cccc(C(=O)O)c2)cc1,-11.3,-0.1,1.9,-4.0,2.5,·
Cc1ccc(C(=O)COC(=O)c2ccc3c(c2)C(=O)N(c2cccc4ncccc24)C3=O)cc1,39.0,-1.2,2.2,-2.6,-0.8,·
CC(C)OC(=O)CCCNc1ccc([N+](=O)[O-])cc1[N+](=O)[O-],20.6,0.7,0.5,-1.2,1.9,·
C=CCN(c1ccccc1)S(=O)(=O)c1cccc(C(=O)NCC2CCCO2)c1 (stereo not drawn),·,-0.3,-0.9,-1.5,-0.8,·
O=C(NNc1nc2ccccc2s1)Nc1ccc(F)cc1,22.3,-1.0,-0.1,0.2,4.6,·
COc1nc(N(C)C)nc(N(C#N)S(=O)(=O)c2ccc(C)cc2)n1,·,-0.4,11.0*,-1.7,1.2,-4.4
Cc1ccc(-c2nnc(-n3ncc(C#N)c3N)c3ccccc23)cc1C,13.5,-0.5,9.9*,3.0,0.4,-4.7
CCOc1ccccc1Nc1nc(-c2sc(C)nc2C)cs1,33.5,0.3,8.3*,3.5,3.0,-0.7
CNC1=C(N(C(C)=O)c2ccc(Br)cc2)C(=O)c2ccccc2C1=O,-12.8,1.1,-0.6,·,·,·
Cc1cccc(S(=O)(=O)N(C)C[C@H]2OCc3cn(nn3)CCCC(=O)N([C@H](C)CO)C[C@@H]2C)c1,·,-0.9,4.9*,·,·,0.6
COCCNC(=O)C1(C)CCCN(C(=O)c2cc(C)oc2C)C1 (stereo not drawn),·,0.1,·,·,·,·
COc1ccc(CCCC(=O)N/N=C\c2cccs2)cc1,57.7,2.6,8.6*,4.7,2.2,-1.1
O=C(CCCSc1nnc(SCCCC(=O)c2ccc(F)cc2)s1)c1ccc(F)cc1,54.6,0.4,-3.3,-5.6,0.4,1.3
c1ccc(Cc2nnc3sc(-c4ccccn4)nn23)cc1,6.0,-0.6,11.2*,0.7,0.3,-2.2
CCOC(=O)N1CCN(c2nc(-c3cccc(OC)c3)cc(C(F)(F)F)n2)CC1,60.0,-0.5,-2.0,1.8,1.2,·
Cc1ccc(S(=O)(=O)N2CCN(C(=O)COC(=O)CCOc3ccccc3C)CC2)cc1,·,0.2,11.8*,-2.4,-1.4,2.5
Cc1csc(NC(=O)CSc2nncn2C)n1,18.8,-0.9,12.9*,2.4,2.0,-2.4
COc1ccc(CCNCC(=O)Nc2ccc(C)c(S(=O)(=O)N(C)C)c2)cc1OC,7.8,0.1,-5.8,-1.3,-1.5,·
CCOC(=O)C1CCN(C(=O)COC(=O)/C=C/c2ccccc2)CC1,·,-0.6,9.4*,0.3,-0.1,-5.0
CCCn1c(=O)c2sccc2n2c(CCCC(=O)NC3CCN(Cc4ccccc4)CC3)nnc12,·,-0.5,10.4*,-3.8,-1.4,-1.2
O=c1c(-c2ccco2)nc2ccccc2n1C(c1ccccc1)c1nc2ccccc2[nH]1 (stereo not drawn),·,-0.1,·,·,·,·
C[C@@H]1CN([C@@H](C)CO)S(=O)(=O)c2ccc(Br)cc2O[C@H]1CN(C)C(=O)c1ccccc1,·,-0.2,69.1*,·,·,1.1
SMILES,CHOP inh,TbMetRS inhib,V-ATPase pHluor,XBP1 UPR activ,CHOP UPR activ,VATPase regulator
CCOC(=O)N1CCN(C(=O)C[C@@H]2C[C@@]3(C(=O)OCC)CCCC=C3N(Cc3ccccc3)C2=O)CC1,·,0.1,·,·,·,·
Cc1nc2ccc(NC(=O)c3ccc(Cl)c([N+](=O)[O-])c3)cc2s1,17.4,0.5,0.6,-4.3,3.0,·
CCOC(=O)Cn1cc(/C=C/[N+](=O)[O-])c2ccccc21,-17.9,-0.4,0.8,-2.9,0.6,·
CC(Oc1ccc(Br)cc1)C(=O)Nc1ccc(S(=O)(=O)NC2=NCCCCC2)cc1 (stereo not drawn),·,-0.3,-3.0,·,·,·
O=C(c1cc(Cl)nc2ccccc12)N1CCN(S(=O)(=O)c2ccccc2[N+](=O)[O-])CC1,·,-0.2,14.5*,-7.1,-2.2,1.5
CC1(c2nnnn2Cc2ccccc2)CCC(=O)N1CCOc1ccccc1 (stereo not drawn),·,-2.0,·,·,·,·
CC(C)C(NC(=O)c1ccccc1NC(=O)c1ccccc1)C(=O)NCCCn1ccnc1 (stereo not drawn),·,-1.1,9.5*,2.0,-1.0,0.6
CC1CC(C)CN(C(=O)CN2C(=O)NC3(CCCCCC3)C2=O)C1 (stereo not drawn),·,-0.1,11.9*,-1.3,0.7,2.6
CC(Oc1cccc2cccnc12)C(=O)N/N=C/c1ccc2c(c1)OCO2 (stereo not drawn),·,-0.2,7.0*,1.4,1.2,1.6
CCCCn1nnnc1C(c1cccc2ccccc12)N1CCN(C/C=C/c2ccccc2)CC1 (stereo not drawn),·,-0.3,·,·,·,·
CN1CCN(CCCC(=O)c2ccc(F)cc2)CC1,15.7,0.1,3.9,1.7,1.1,0.3
COc1cccc(/C=N/Nc2nc3ccccc3[nH]2)c1OC,-28.7,2.2,2.1,0.1,6.3,·
Cc1ccc(CNC(=O)CCc2cn(C)c3ccccc23)cc1,·,-0.5,-0.3,-2.6,0.9,·
COc1ccc(-c2nc3ccccc3c(=O)n2NC(=O)Cc2ccccc2)cc1,29.0,-0.6,9.8*,-0.5,2.9,0.8
O=C(O)C1=CCC(c2ccc(Cl)c(Cl)c2)N(S(=O)(=O)c2ccc(F)cc2)C1c1cccc(F)c1 (stereo not drawn),·,0.0,·,·,·,·
CC(=O)NCCNC(=O)C1CCC(CNc2nc(=S)[nH]c3ccccc23)CC1 (stereo not drawn),·,-0.8,0.6,-5.4,0.7,·
N#C/C(C(N)=O)=C1/CCc2ccccc2N1,34.6,-1.9,12.8*,2.8,-2.3,3.5
